In the library only some 1.2% were active in any assay of this set; here they are far more common.
ABHD5-PLIN5 inh: blocks binding of human ABHD5 to perilipin-5 | Q00G26+Q8WTS1 | Split G. princeps luciferase complementation, luminescence, 4 h | inhibition, % at 4 µM | 0.78% of 360,000 active | AID 602281;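 active = inhibition above the mean inhibition across every tested compound plus 3 SD, cut at about 22% in these data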;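 note: 0% = DMSO only wells and the 100% control is not disclosed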
A3A deaminase: blocks human APOBEC3A ssDNA deamination; 0.41% of 330,000 active; AID 493011; recombinant A3A, FAM/TAMRA ssDNA deamination fluorescence; P31941; inhibition, % at 20 µM;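 active = at least 40% inhibition at 20 µM here, with at most 30% in a related deaminase screen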;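 note: plate controls were A3A with DMSO for no effect and wells lacking A3A enzyme for full effect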
FN deposit inh: fibronectin deposition inhibition; AH1F fibroblasts, Alexa488-fibronectin deposition fluorescence, overnight; inhibition, % at 12.6 µM; 0.086% of 350,000 active; AID 743247;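 active = mean inhibition across replicates of 30% or more, regardless of how many single replicates reach that level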;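 note: positive control wells lacked labelled fibronectin entirely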
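Assay system: AH1F fibroblasts / Quantity: 10000 cells per well / Medium: DMEM plus 2% serum, read in PBS / Reagent: labelled fibronectin 24 nM / Dosing: single dose, pinned / Times: 1 h cell attachment, overnight exposure to compound and label / Signal: fluorescence, ex 485 nm, em 525 nm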
APOBEC3G inh: inhibitors of human APOBEC3G DNA deaminase; 0.28% of 330,000 active; inhibition, % at 20 µM; recombinant A3G, ssDNA deamination FAM/TAMRA fluorescence; Q9HC16;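 active = inhibition of at least 40% at 20 µM, with no more than 30% in the related APOBEC3A deaminase screen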;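 note: plate controls were DMSO wells with A3G for no effect and wells lacking A3G enzyme for full effect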
ABHD5-PLIN5 conf: confirmation of human ABHD5-PLIN5 interaction inhibitors; 67% of 2,200 active; biochemical ABHD5-PLIN5 interaction, luminescence; inhibition, % at 4 µM; shares compounds with ABHD5-PLIN5 inh; in the data active = inhibition above about 23%;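 note: 0% = DMSO vehicle wells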
HNF4 split-luc: active in HNF4 split-luciferase counter-screen for ABHD5-PLIN5 inhibitors; shares compounds with ABHD5-PLIN5 inh; HNF4 dimerization, luminescence, biochemical; inhibition, % at 4 µM; 77% of 2,200 active; AID 651674;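 active = mean inhibition across replicate wells exceeding the computed hit threshold, cut at about 13% in these data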;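 note: light from luciferase halves that rejoin when HNF4 fusion proteins dimerize; 0% = DMSO only wells and the 100% control is not given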
Target sequence (P41235 whole entry, looked up, the tested form may be a part): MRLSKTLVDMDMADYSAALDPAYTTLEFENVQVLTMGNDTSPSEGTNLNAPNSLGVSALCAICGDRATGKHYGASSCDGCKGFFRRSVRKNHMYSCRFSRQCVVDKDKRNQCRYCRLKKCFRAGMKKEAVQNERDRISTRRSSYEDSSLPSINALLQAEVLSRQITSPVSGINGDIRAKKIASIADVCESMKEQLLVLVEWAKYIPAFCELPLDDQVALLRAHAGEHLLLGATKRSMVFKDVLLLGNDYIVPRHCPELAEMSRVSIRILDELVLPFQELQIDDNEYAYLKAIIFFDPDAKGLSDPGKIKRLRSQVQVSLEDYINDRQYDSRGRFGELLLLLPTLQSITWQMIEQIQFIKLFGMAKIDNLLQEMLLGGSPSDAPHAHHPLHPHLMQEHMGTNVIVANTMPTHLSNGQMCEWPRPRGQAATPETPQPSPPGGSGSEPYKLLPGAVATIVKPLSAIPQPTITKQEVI
The depositor's hits bear a star; x = no result shown.

SMILES	ABHD5-PLIN5 inh	A3A deaminase	FN deposit inh	APOBEC3G inh	ABHD5-PLIN5 conf	HNF4 split-luc
Cn1c(O)c(/C=C2\C=Nc3ccccc32)c(=O)n(C)c1=O	34.7*	-3.8	-3.8	-3.7	6.8	17.1*
Cc1cccc(-n2c(O)c(C=Nc3ccc(Br)cn3)c(=O)[nH]c2=O)c1	24.2*	-0.2	0.3	-3.2	6.8	28.1*
O=C(O)c1ccc(-n2c(O)c(/C=C3\C=Nc4ccccc43)c(=O)[nH]c2=O)cc1	28.5*	-2.0	3.8	-11.2	31.5*	53.8*
O=c1nc(/C=C/c2ccc(Cl)cc2Cl)cc(C(F)(F)F)[nH]1	35.8*	-4.4	1.0	2.0	70.2*	47.8*
Cn1c(O)c(C(c2ccncc2)c2c(O)n(C)c(=S)n(C)c2=O)c(=O)n(C)c1=S	14.3	-3.7	x	-5.9	x	x
COC(=O)[C@H]1[C@H](CO)[C@H]2Cn3c(ccc(-c4ccc(F)cc4)c3=O)[C@@H]1N2C(=O)c1ccccc1F	x	x	2.7	x	x	x
O=c1[nH]c(=O)n(-c2cccc(F)c2)c(O)c1/C=C1\C=Nc2ccccc21	16.4	-5.1	7.5	-13.9	x	x
CCN(CC)S(=O)(=O)c1ccc(NN=C(C#N)C#N)cc1	25.8*	0.0	-0.2	-1.6	44.3*	34.8*
C=C1C(=O)O[C@@H]2C[C@@H](C)[C@@H]3C=CC(=O)[C@@]3(C)[C@@H](O)[C@H]12	81.8*	-1.0	50.0*	-3.5	90.8*	90.1*
COc1ccc(C#Cc2ccc([C@H]3[C@@H](CO)N4CCCCN(C(=O)Cc5ccccc5)C[C@H]34)cc2)cc1	x	x	6.4	x	x	x
O=C1CC(c2cccnc2)=NN1c1ccc(Cl)cc1Cl	23.5*	-0.1	6.7	-0.8	0.0	-0.1
CCOc1ccc(-c2cc(C)[n+](CCc3ccc(OC)c(OC)c3)c(-c3ccc(OCC)cc3)c2)cc1	24.3*	6.6	7.8	-6.4	7.4	9.8
COc1cc(/C=C/[N+](=O)[O-])ccc1O	69.5*	5.7	14.3	0.4	86.1*	93.0*
O=C1CC(=O)N(c2ccccc2F)C(=O)N1	23.2*	-1.4	-0.4	-1.4	11.8	69.8*
O=C(Cc1ccncc1)N1CCCCN2[C@H](C1)[C@H](c1ccc(C#Cc3ccccc3F)cc1)[C@@H]2CO	x	x	3.6	x	x	x
C[C@H]1CN([C@@H](C)CO)C(=O)c2c(c3ccccc3n2C)-c2ccccc2CO[C@@H]1CN(C)C(=O)Oc1ccccc1	x	x	13.4	x	x	x
COC(=O)C[C@@H]1CC[C@H]2NC[C@H](O)COC[C@@H]2O1	x	x	-1.6	x	x	x
O=C1CC(=O)N(c2ccc(Cl)cc2Cl)C(=O)N1	16.1	2.8	x	1.2	x	x
C/C=C/c1ccc(C2[C@@H]3CN(Cc4ccccn4)C[C@H]2N3)cc1 (stereo partly drawn)	x	x	-8.3	x	x	x
C/C=C/c1ccc([C@H]2[C@@H](CO)N3CCCCN(C(=O)Cc4cccnc4)C[C@H]23)cc1	x	x	-2.1	x	x	x
COC(=O)C1=Nc2ccccc2/C1=C\c1c(O)n(C)c(=O)n(C)c1=O	12.1	-4.0	0.8	-6.8	x	x
O=C1NC(=O)N(c2ccc3c(c2)OCO3)C(=O)/C1=C\c1ccsc1	24.9*	-1.7	18.1	-5.9	65.7*	56.2*
CN1C(=O)C(=Cc2cccnc2)C(=O)N(C)C1=O	26.6*	-2.9	6.1	-6.7	37.4*	49.1*
c1ccc2c(c1)[IH]c1ccccc1-2	-0.2	x	12.9	x	x	x
CCN1C(=O)CC(c2cccnc2)=Nc2ccccc21	-5.7	-3.1	x	-5.9	x	x
Cc1ccc(-n2c(O)c(/C=N/c3ncc(Br)cc3Br)c(=O)[nH]c2=O)cc1	17.2	0.7	-2.0	-3.5	x	x
O=C(NC1CCCCC1)Oc1cc2oc(=O)sc2cc1Cl	69.0*	7.0	-8.2	-1.6	-38.8	13.9*
Cc1ccccc1-n1c(O)c(C(c2ccncc2)c2c(O)n(-c3ccccc3C)c(=O)[nH]c2=O)c(=O)[nH]c1=O	26.5*	-3.9	0.4	-3.9	55.4*	65.5*
COc1ccc(-n2c(/C=C/c3ccc(O)c(OC)c3)nc3ccccc3c2=O)cc1	-0.6	-28.2	3.4	-62.9	x	x
COc1ccc(OC(=O)N(C)C[C@@H]2OCc3ccccc3-c3c(n(C)c4ccccc34)C(=O)N([C@H](C)CO)C[C@H]2C)cc1	x	x	5.7	x	x	x

High-throughput results deposited in PubChem by several laboratories.
